Data taken from ChEMBL document CHEMBL4665722, “Discovery of a novel selective water-soluble SMAD3 inhibitor as an antitumor agent” (Bioorg Med Chem Lett, 2020).
Values after ≈ are worked out from the molar mass of the structure shown. Active and inactive are the calls of the source. The calls are words filed in the database; no cut-off is given here.

Tests used:
[1] = molecular target: Mothers against decapentaplegic homolog 2 (Homo sapiens) (UniProt Q15796); test: Inhibition of TGF-beta induced SMAD2 phosphorylation in human A549 cells at 5 to 10 uM pretreated with compound for 2 hrs followed by TGF-beta stimulation by Western blot analysis; format: cell-based; settings: dose microM 5-10, time 2.0 hrs
Method in brief: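 A549 cells pre-treated 2 h at 5 and 10 μM, then stimulated with 1 ng/mL TGF-β for 30 min. Lysates probed by western blot for phospho-SMAD2, SMAD2, phospho-SMAD3 and SMAD3. GAPDH served as loading control.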

[2] = Solubility of the compound in water; format: physicochemical
Method in brief: (§1)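 Solubility of free base or HCl salt measured in pure water and in phosphate buffer pH 7.4 at room temperature, quantified by HPLC.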

Lewis lung carcinoma [3] = test: Antitumor activity against mouse Lewis lung carcinoma cells allografted in ip dosed C57BL/6 mouse assessed as reduction in tumor weight administered for 20 consecutive days; settings: dose microg/g 1.25-5, time 20.0 day
Lewis lung carcinoma [4] = test: Antitumor activity against mouse Lewis lung carcinoma cells allografted in ip dosed C57BL/6 mouse assessed as reduction in tumor volume administered for 20 consecutive days; settings: dose microg/g 1.25-5, time 20.0 day
Mus musculus = test: Induction of NK-mediated antitumor immunity in ip dosed C57BL/6 mouse allografted with mouse Lewis lung carcinoma cells assessed as increase in NK cell infiltration in tumor by immunofluorescent staining based assay; settings: dose microg/g 1.25-5
[5] = Solubility of the compound in PBS buffer at pH 7.4; format: physicochemical; method in brief: as §1
A549 = test: Cytotoxicity against human A549 cells assessed as inhibition of cell growth by MTT assay; format: functional; settings: read-out: TD50 (the source's name)
Method in brief: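 A549 cell growth measured by MTT assay. Value is the concentration giving 50% growth inhibition relative to controls, mean of three experiments.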

[6] = molecular target: Mothers against decapentaplegic homolog 3 (Homo sapiens) (UniProt P84022); settings: NIH3T3
Mothers against decapentaplegic homolog 3 (Homo sapiens), sequence (P84022 2-425 limits assumed): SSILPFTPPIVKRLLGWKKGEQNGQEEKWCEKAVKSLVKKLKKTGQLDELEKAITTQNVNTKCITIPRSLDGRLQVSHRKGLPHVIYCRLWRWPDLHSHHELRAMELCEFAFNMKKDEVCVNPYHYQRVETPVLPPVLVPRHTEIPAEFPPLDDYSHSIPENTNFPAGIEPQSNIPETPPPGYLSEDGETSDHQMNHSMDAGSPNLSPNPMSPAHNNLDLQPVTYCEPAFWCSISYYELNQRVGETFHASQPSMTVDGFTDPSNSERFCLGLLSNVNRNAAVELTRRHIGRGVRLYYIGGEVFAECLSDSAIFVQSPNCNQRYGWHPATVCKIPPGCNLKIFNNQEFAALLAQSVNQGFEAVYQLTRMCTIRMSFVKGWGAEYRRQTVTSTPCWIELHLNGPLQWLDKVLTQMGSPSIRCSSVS

Mothers against decapentaplegic homolog 2 (Homo sapiens), sequence (Q15796 whole entry): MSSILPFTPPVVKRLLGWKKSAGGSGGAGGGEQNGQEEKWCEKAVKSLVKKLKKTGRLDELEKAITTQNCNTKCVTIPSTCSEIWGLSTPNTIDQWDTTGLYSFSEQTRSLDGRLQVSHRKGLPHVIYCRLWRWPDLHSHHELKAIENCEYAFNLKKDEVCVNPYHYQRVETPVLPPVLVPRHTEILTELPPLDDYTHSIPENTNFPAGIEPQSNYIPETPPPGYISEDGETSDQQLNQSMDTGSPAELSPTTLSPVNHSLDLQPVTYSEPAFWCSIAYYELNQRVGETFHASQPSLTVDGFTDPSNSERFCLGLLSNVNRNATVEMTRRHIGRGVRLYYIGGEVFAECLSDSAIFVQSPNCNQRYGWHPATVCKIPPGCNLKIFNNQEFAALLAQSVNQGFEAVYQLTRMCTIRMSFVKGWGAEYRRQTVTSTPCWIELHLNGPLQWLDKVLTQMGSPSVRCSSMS

Row | Compound | inhibition [1] | solubility [5] [µg/mL] | CC50 (A549) [µM] | further results
1 | COc1ccc(CN2CC/C(=C\c3c(-c4ccccc4)n(C)c4ncccc34)C2=O)cc1OC | inactive | – | – | –
2 | Cc1nc(C)c(CN2CC/C(=C\c3c(-c4ccccc4)n(C)c4ncccc34)C2=O)nc1C.Cl | – | – | – | solubility ([2]; water): > 94000 µg/mL
3 | COc1cc2c(cc1OC)CN(C(=O)/C=C/c1c(-c3ccccc3)n(C)c3ncccc13)CC2.Cl | – | 6 | 18.7 | solubility [2]: 141 µg/mL; ED50 [6]: 4.53 µM

Second part, led by results:

Row | inhibition [1] | solubility [5] [µg/mL] | Compound | CC50 (A549) [µM] | further results
4 | inactive | – | Cc1nc(C)c(CN2CC/C(=C\c3c(-c4ccccc4)n(C)c4ncccc34)C2=O)nc1C [listing 1 of 2 here] | – | Activity (Lewis lung carcinoma [3]): Dose-dependent effect; Activity (Lewis lung carcinoma [4]): Dose-dependent effect; Activity (Mus musculus): Dose-dependent effect
5 | – | 14 (≈ 32 µM) | Cc1nc(C)c(CN2CC/C(=C\c3c(-c4ccccc4)n(C)c4ncccc34)C2=O)nc1C [listing 2 of 2 here] | 22 | –
